High-throughput results as filed in PubChem BioAssay.
ABCB1 block = inhibitors of human ABCB1 transporter, ABCG2 counter-screen | P08183 | CCRF-Adr cells, JC-1 efflux, flow cytometry | inhibition, % at 6.6 µM | 190,000 compounds, 0.067% hits; in the data active = inhibition above about 40%;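 also: 0% = vehicle and 100% = reference inhibitor; higher value means more JC-1 retained so stronger ABCB1 efflux block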
ABCG2 block = inhibitors of human ABCG2 transporter, ABCB1 counter-screen. 190,000 compounds, 0.1% hits. Q9UNQ0. IgMXP3 cells, JC-1 efflux, flow cytometry. inhibition, % at 6.6 µM;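 active = inhibition above 80%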;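 also: 0% = DMSO and 100% = nicardipine control wells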
Target sequence (Q9UNQ0 whole entry, looked up): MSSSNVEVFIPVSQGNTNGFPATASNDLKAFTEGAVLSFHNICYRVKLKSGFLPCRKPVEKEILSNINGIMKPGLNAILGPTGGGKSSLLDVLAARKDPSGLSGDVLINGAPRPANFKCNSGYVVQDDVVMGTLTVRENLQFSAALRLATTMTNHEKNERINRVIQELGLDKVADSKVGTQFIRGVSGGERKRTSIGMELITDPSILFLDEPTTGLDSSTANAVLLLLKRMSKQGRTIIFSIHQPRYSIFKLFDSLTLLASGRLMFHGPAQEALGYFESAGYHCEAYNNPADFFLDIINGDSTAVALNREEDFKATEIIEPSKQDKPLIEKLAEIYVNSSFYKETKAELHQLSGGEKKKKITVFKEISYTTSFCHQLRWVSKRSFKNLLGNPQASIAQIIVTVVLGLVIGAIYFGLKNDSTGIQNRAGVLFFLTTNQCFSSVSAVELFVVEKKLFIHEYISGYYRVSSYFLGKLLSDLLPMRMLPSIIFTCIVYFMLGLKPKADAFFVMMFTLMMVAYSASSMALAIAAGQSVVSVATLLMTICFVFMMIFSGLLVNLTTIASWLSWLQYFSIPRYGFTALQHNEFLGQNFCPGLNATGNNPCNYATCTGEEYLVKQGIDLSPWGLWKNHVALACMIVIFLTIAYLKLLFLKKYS
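Read-out basis: Efflux inhibition in percent versus controls | Test system: ABCG2 IgMXP3 and barcoded ABCB1 CCRF-Adr cell mix | Quantity: 3 million cells/mL in well | Schedule: 10 min at 25 °C | Control set: Nicardipine as high control, DMSO as low control | Reagent: JC-1 as fluorescent efflux pump substrate | Signal: Flow cytometry of retained JC-1 fluorescence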
PKD1 inh = PKD1 (human) kinase inhibition; inhibition, % (no concentration beside the values); 200,000 compounds, 0.056% hits; Q15139; AID 797; PKD1 kinase fluorescence polarization assay; in the data active = inhibition above about 50%
HSV replic up = increases HSV replication in cells. HSV replication augmentation in cells, fold increase. maximum fold increase. 220,000 compounds, 0.005% hits. AID 1956; in the data active = maximum fold increase above about 1.5; inconclusive = no clear call, values can overlap the other calls; tested in PC3 cells
p47phox inh = inhibitors of human p47phox binding. P14598. inhibition, % at 24.7 µM. 220,000 compounds, 0.53% hits. AID 1274. p47phox/p22phox peptide binding, fluorescence polarization, 2 h;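 active = inhibition above about 30%, limit read from the data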;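 also: 0% = p47phox with labelled peptide and 100% = labelled peptide alone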
PHOSPHO1 inh = blocks human PHOSPHO1 phosphatase activity; AID 1565; Q8TCT1; recombinant PHOSPHO1, absorbance phosphatase assay; inhibition, % at 13.3 µM; 290,000 compounds, 1.1% hits; in the data active = inhibition above about 60%
The depositor's hits bear a star; i = inactive; u = inconclusive; x = not tested or not shown. Compounds with a hit are over-represented: about 1.6% of the library has one in this group of screens.

SMILES	ABCB1 block	ABCG2 block	PKD1 inh	HSV replic up	p47phox inh	PHOSPHO1 inh
CCN1C(=O)C(=O)N(Cc2ccc(OC)c(F)c2)C1=O	x	x	x	x	x	15.1
COc1ccc(C2=CC(=O)C=CC2=O)cc1	x	x	x	i	58.3*	34.7
Cc1cccc(Nc2ncnc3ccc(Br)cc23)c1	1.4	15.9	-1.8	i	-12.6	8.1
O=C(c1cccn2c(=O)c3ccccc3nc12)N1CCN(c2ccccn2)CC1	1.1	16.1	-14.5	i	-5.8	10.6
CN1CCN(CCCNC(=O)c2ccc(/C=C3/Sc4ccccc4N(Cc4cccc(Cl)c4)C3=O)cc2)CC1	1.7	1.0	-5.2	i	78.1*	-38.3
Cc1ccc(S(=O)(=O)/N=C2/C=C(Sc3ncn[nH]3)C(=O)c3ccccc32)c(C)c1	-0.5	-1.7	16.4	i	37.3*	75.9*
NC(=O)COC(=O)c1ccc2c(c1)S(=O)(=O)c1ccccc1C2=O	x	x	x	x	x	20.0
CC1CCCC(C(=O)O)N1C(=O)CCS (stereo not drawn)	0.5	0.8	-4.4	i	-10.0	62.2*
CC12CCC(C(=O)N3CCCCCC3)(OC1=O)C2(C)C (stereo not drawn)	-0.1	-0.3	-8.6	i	-15.9	6.7
CCCN1CCN(C(=O)CS(=O)(=O)Cc2nc(-c3cccc(OC)c3)oc2C)CC1	x	x	x	x	x	11.9
O=Nc1ccc(NOC(=O)c2ccccc2Br)cc1	-0.6	-2.0	-4.4	i	2.8	-6.2
CCC(C)C(=O)Nc1nc(C)c(-c2csc(Nc3cc(Cl)ccc3OC)n2)s1 (stereo not drawn)	-0.4	-0.8	1.2	i	-33.0	91.4*
CN(C(=O)Cn1c(=O)oc2cc(S(=O)(=O)N3CCCC3)ccc21)C1CCCCC1	x	x	x	x	x	29.3
CCn1c(N)c(C(=O)NCC2CCCO2)sc1=S (stereo not drawn)	-0.2	-0.4	10.1	i	1.6	100.2*
CCOC(=O)c1c(C)nc(C)c(C(=O)OCC)c1-c1ccc(OC)cc1	0.8	3.3	6.7	i	-14.3	2.1
CCN1C(=O)/C(=C/c2ccc(C)s2)NC1=S	-0.3	-1.0	-1.8	i	-33.1	76.4*
CSCCC(=O)N1C(C)CCCC1C(=O)O (stereo not drawn)	0.3	4.4	-1.5	i	-6.3	23.1
CCCCCC(=O)Nc1nc(C)c(-c2csc(Nc3ccccc3OC)n2)s1	-0.4	-1.4	18.0	i	-19.5	74.3*
Cc1ccccc1-n1c(=O)/c(=C\c2ccco2)s/c1=C(/C#N)C(=O)Nc1ccccc1	0.5	1.4	5.7	i	-83.8	83.3*
Cc1cc(C(=O)CSc2nnc(-c3ccccc3)n2C)c(C)n1C	1.2	9.0	-14.4	i	-1.1	24.2
COc1cc(NC(=O)c2ccco2)c(OC)cc1NC(=O)CSc1ncc(-c2ccc(F)cc2)[nH]1	0.9	4.2	-0.4	i	-15.1	74.0*
CCn1c(SCc2nc3ccccc3[nH]2)nnc1-c1ccc(OC)cc1	0.4	0.1	-4.1	i	-14.9	77.9*
COc1ccccc1NC(=O)COc1ccc(Br)cc1CNCCCN1CCOCC1	-0.1	-1.1	-2.8	i	-16.2	70.5*
CC(C)(C)c1ccc(OCC(=O)NCCN2CCOCC2)cc1	x	x	x	x	x	40.5
CCOC(=O)c1c(NC(=O)c2ccccc2Br)sc2c1CCc1ccccc1-2	0.3	1.3	8.5	i	-10.2	70.8*
SMILES	ABCB1 block	ABCG2 block	PKD1 inh	HSV replic up	p47phox inh	PHOSPHO1 inh
O=C(COC(=O)/C=C/c1ccc(Cl)cc1)NCCN1C(=O)CSC1=O	-0.2	3.3	-2.9	i	1.3	27.8
CCCn1c(=S)[nH]c2cc(Cl)ccc21	x	x	x	i	-4.3	20.4
NC(=O)c1cc(S(=O)(=O)NCCc2ccc(Cl)cc2)cs1	x	x	x	x	x	34.4
Cc1ccc(/C=C2/NC(=O)N(Cc3ccccc3)C2=O)s1	0.5	2.4	-9.8	i	-87.8	13.7
Cn1c(-c2sccc2OCc2ccccc2)n[nH]c1=S	-0.2	-0.5	-11.9	i	-9.1	99.1*
CCn1c(-c2cc(Cl)ccc2OC)n[nH]c1=S	-0.2	1.7	-2.2	i	-2.2	89.2*
[O-]/C(=C(\C(=S)Nc1cccc2ccccc12)[n+]1ccccc1)c1ccc2c(c1)OCCO2	-1.4	15.9	2.3	i	-6.3	84.8*
COc1ccc(OCc2nc(N)nc(Nc3ccccc3OC)n2)cc1	0.5	3.2	-6.8	i	98.8*	40.3
CC(C)Cn1c(-c2ccco2)n[nH]c1=S	-0.9	-9.3	1.8	i	-5.3	80.4*
CC(=O)c1cc2c(O)c(O)ccc2o1	1.4	13.3	6.2	i	-6.0	11.1
Cc1cc(N)n2nc(C)c(-c3ccccc3)c2n1	-0.1	0.4	-5.3	i	-8.3	60.1*
COC(=O)c1c(NC(=O)C2C3CCC(C3)C2C(=O)O)sc2c1CCCCC2 (stereo not drawn)	0.4	3.3	79.2*	i	-7.6	48.4
Cc1nc(OCC(=O)c2ccc(Cl)cc2)c(C#N)c2c1COC(C)(C)C2	0.6	3.7	-2.8	i	121.5*	17.9
CCn1c(N)c(C(=O)N2CCOCC2)sc1=S	0.2	4.4	-1.1	i	-7.7	68.7*
C=CCn1c(N)c(C(=O)NCC2CCCO2)sc1=S (stereo not drawn)	1.1	3.4	-1.4	i	-2.6	24.7
CCOc1cccc2sc(NN)nc12	-1.0	-1.8	-7.0	i	6.1	60.9*
CCCCc1ccc(NC(=S)N2CCN(C(=O)c3ccco3)CC2)cc1	x	x	x	x	x	37.0
C=CCSC1=N/C(=C\c2sccc2C)C(=O)S1	-0.3	-0.8	-2.8	i	-22.4	44.2
O=C1S/C(=C\c2ccc(N3CCOCC3)o2)C(=O)N1Cc1c(F)cccc1Cl	7.8	132.2*	-10.9	u	-84.5	10.0
CCNC(C(=O)c1c[nH]c2c(CC)cccc12)c1ccccc1 (stereo not drawn)	x	x	x	x	x	27.9
O=C(N/N=C/c1cccc([N+](=O)[O-])c1)C(=O)N1CCCCCC1	x	x	x	x	x	9.0
Cc1oc(-c2ccccc2F)nc1CSCC(=O)NC1CC1	x	x	x	x	x	75.1*
COc1ccc(C2C(C(=O)c3ccc(C)o3)=C(O)C(=O)N2c2cc(C)on2)cc1OC (stereo not drawn)	1.6	9.7	-3.1	i	0.8	60.5*
Cc1ccc(Nc2nc(N)nc(CN3CCc4ccccc4C3)n2)cc1	0.7	1.8	-2.4	i	77.1*	31.7
CSc1cccc(NC(=O)C2CCN(C(=O)c3ccccc3C)CC2)c1	0.4	6.5	5.4	i	2.5	10.8
Cc1noc(C)c1COC(=O)[C@@H](NC(=O)c1ccccc1)C(C)C	1.2	2.2	-3.1	i	-4.2	5.6
Cc1ccc(C(=O)NNC(=S)NC(=O)c2ccc(Cl)cc2Cl)cc1	-0.3	-0.7	-11.3	i	-68.2	76.4*
COCCn1c(SCc2nc3sc(C(=O)OC)c(C)c3c(=O)[nH]2)nc2ccccc21	0.1	-0.1	-2.4	i	-67.1	92.2*
CCCCCCN1C=C/C(=C\C=C(C#N)C#N)c2ccccc21	-1.0	-4.2	7.9	u	127.8*	-0.8
